# Measured values: ChEMBL document CHEMBL2417469, “Synthesis of novel analogs of 2-pyrazoline obtained from [(7-chloroquinolin-4-yl)amino]chalcones and hydrazine as potential antitumor and antimalarial agents” (Eur J Med Chem, 2013)
# How the values were obtained:
# Plasmodium falciparum [1] = assay: Antimalarial activity against Plasmodium falciparum NF54 infected in human serum at 20 ug/ml after 48 hrs by fluorometric method; format: functional
# Outline: (§1)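 Asynchronous P. falciparum NF54 at 1.5–2% parasitemia, 5% hematocrit in RPMI with 10% human serum, exposed 48 h at 37 °C under 90% N2/5% CO2/5% O2 at the stated concentration; parasite DNA stained with ethidium bromide after proteinase K lysis; viability % = (Flu treated − medium)/(Flu untreated − medium) ×100; triplicate.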
# [2] = Toxicity in RBC (unknown origin) assessed as hemolysis after 48 hrs at 20 to 80 ug/ml by spectrophotometry; format: cell-based, Erythrocyte; details: red blood cells (RBC); read-out: Activity
# Outline: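 Red blood cells at 5% hematocrit in RPMI 1640 exposed to 20, 40 and 80 µg/mL for 48 h at 37 °C; free hemoglobin read spectrophotometrically at 542 nm.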
# Plasmodium falciparum [3] = assay: Antimalarial activity against Plasmodium falciparum NF54 infected in human serum after 48 hrs by fluorometric method; format: functional, organism-based
# Outline: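 Asynchronous P. falciparum NF54 cultures at 1.5–2% parasitemia, 5% hematocrit in RPMI with 10% human serum; equal volumes of parasite suspension and compound dilutions (from 100 µg/mL stock) incubated 48 h, 37 °C, 90% N2/5% CO2/5% O2. DNA extracted with proteinase K lysis, stained with ethidium bromide; fluorescence-based viability vs compound-free control. IC50 by Probit; triplicate.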
# Plasmodium falciparum [4] = assay: Antimalarial activity against Plasmodium falciparum NF54 infected in human serum at 22.2 ug/ml after 48 hrs by fluorometric method; format: functional; outline: as §1
Structure (SMILES),inhibition at 20 µg/mL (Plasmodium falciparum [1]),hemolysis at 48 h [2],IC50 (Plasmodium falciparum [3]),inhibition at 22.2 µg/mL (Plasmodium falciparum [4])
Cc1ccc(C2CC(c3cccc(Nc4ccnc5cc(Cl)ccc45)c3)=NN2C=O)cc1 (stereo unspecified),0%,–,–,–
CC(=O)N1N=C(c2ccc(Nc3ccnc4cc(Cl)ccc34)cc2)CC1c1ccc(Br)cc1 (stereo unspecified),6.8%,–,–,–
CC(=O)N1N=C(c2ccc(Nc3ccnc4cc(Cl)ccc34)cc2)CC1c1ccccc1 (stereo unspecified),33%,2.8%,38 mg/L,–
O=CN1N=C(c2cccc(Nc3ccnc4cc(Cl)ccc34)c2)CC1c1ccc(Br)cc1 (stereo unspecified),12.5%,–,–,–
COc1ccc(C2CC(c3ccc(Nc4ccnc5cc(Cl)ccc45)cc3)=NN2C(C)=O)cc1 (stereo unspecified),38.3%,3.1%,> 100 mg/L,–
O=CN1N=C(c2ccc(Nc3ccnc4cc(Cl)ccc34)cc2)CC1c1ccc(Br)cc1 (stereo unspecified),50.8%,3.2%,14.1 mg/L,–
CC(=O)N1N=C(c2ccc(Nc3ccnc4cc(Cl)ccc34)cc2)CC1c1ccc(C)cc1 (stereo unspecified),10.6%,–,–,–
COc1cc(C2CC(c3ccc(Nc4ccnc5cc(Cl)ccc45)cc3)=NN2C(C)=O)cc(OC)c1OC (stereo unspecified),0%,–,–,–
CCN(CC)CCCC(C)Nc1ccnc2cc(Cl)ccc12 (stereo unspecified) [CHLOROQUINE PHOSPHATE],–,17.2%,–,68.4%
